Compound activity: PubChem, The Scripps Research Institute Molecular Screening Center
OX1R antag-1: blocks the human orexin 1 receptor; O43613; inhibition, % at 6.6 µM; OX1R-expressing cells, FRET antagonist read-out; 1.8% of 330,000 active; in the data active = inhibition mostly above about 38%, no sharp cut-off; inactive = mostly below about 40%;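 also: 0% = agonist challenge alone and 100% = reference antagonist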
Target sequence (O43613 whole entry, looked up): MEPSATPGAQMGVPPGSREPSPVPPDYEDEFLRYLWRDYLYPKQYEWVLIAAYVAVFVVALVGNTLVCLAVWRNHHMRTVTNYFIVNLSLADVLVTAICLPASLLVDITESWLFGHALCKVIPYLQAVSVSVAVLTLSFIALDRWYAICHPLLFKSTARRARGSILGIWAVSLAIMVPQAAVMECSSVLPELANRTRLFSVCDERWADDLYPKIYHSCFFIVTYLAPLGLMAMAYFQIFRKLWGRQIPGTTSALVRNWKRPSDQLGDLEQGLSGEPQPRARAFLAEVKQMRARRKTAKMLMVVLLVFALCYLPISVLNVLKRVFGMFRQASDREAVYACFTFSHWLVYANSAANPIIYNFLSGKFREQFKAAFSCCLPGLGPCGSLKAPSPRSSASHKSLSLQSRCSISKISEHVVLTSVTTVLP
TAAR1 antagonist: human TAAR1 antagonism | Q96RJ0 | CHO RD-HGA16 TAAR1, Fluo-8 calcium fluorescence, antagonist | inhibition, % at 3 µM | 1.5% of 360,000 active;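 active = inhibition above a per-plate cutoff, the mean inhibition of test compounds on that plate plus 3 SD, cut at about 49% in these data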;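 also: 0% = DMSO plus EC80 beta-PEA response and 100% = DMSO alone without agonist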
Target sequence (Q96RJ0 whole entry, looked up): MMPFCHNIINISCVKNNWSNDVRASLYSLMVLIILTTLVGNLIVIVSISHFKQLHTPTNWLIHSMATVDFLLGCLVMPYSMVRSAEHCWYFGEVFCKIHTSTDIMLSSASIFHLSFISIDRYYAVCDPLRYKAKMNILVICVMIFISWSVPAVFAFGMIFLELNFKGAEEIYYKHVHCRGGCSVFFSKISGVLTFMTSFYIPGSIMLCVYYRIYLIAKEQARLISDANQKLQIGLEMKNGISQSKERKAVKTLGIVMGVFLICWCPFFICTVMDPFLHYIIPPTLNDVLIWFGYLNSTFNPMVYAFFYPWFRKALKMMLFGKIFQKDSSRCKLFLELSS
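System: CHO RD-HGA16 cells bearing hTAAR1. Reagent: EC80 β-phenethylamine stimulus. Schedule: seeding 17-24 h prior, 75-min 37 °C, 30-min RT dye loading. Signal: Fluo-8 intracellular calcium dye fluorescence, real-time kinetic reads. Read-out: % inhibition from peak post-agonist over basal fluorescence ratio. Benchmarks: vehicle wells and EC80 agonist wells. Replicates: n of 1.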
GalR3 antagonist: antagonists of human GalR3 | inhibition, % at 3 µM | 0.44% of 360,000 active | O60755 | AID 651719 | HEK293 GalR3-CNG cAMP membrane potential fluorescence; galR3 body fused to GalR1 C-terminus;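 active = inhibition above the screen-wide average plus 3 SD, cut at about 13% in these data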;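 also: forskolin and galanin both at EC90 stimulate the cells; cAMP rise reported by CNG channel membrane potential dye signal; 0% = forskolin plus galanin with DMSO and 100% = forskolin alone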
CHO parental Ca: signal in parental CHO cells, OX1R antagonist counter-screen. 0.63% of 330,000 active. AID 463079. inhibition, % at 5.6 µM. parental CHO-K1, ATP-induced calcium, Fluo-8 fluorescence;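 active = inhibition above that plate's mean sample inhibition plus 3 SD, cut at about 26% in these data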;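 also: 0% = ATP-challenged DMSO wells and 100% = DMSO wells without ATP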
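Measured by: calcium-sensitive Fluo-8 fluorescence / Test system: CHO parental line / Controls: ATP-challenged DMSO wells low, unchallenged DMSO wells high / Measure: % inhibition / Compound: single nominal dose of 5.6 µM per compound / Replicates: single well per compound, no replicates / Reagent: ATP as calcium-mobilizing challenge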
OX1R antag-2: blocks the human orexin 1 receptor; CHO/OX1R cells, Fluo-8 calcium fluorescence, orexin A; inhibition, % at 5 µM; 0.43% of 330,000 active;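 active = inhibition above its plate's threshold, mean inhibition of all tested compounds on the plate plus 3 SD, cut at about 37% in these data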;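 also: 0% = orexin A challenge wells and 100% = SB-334867-A antagonist wells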
TAAR1 ag: human TAAR1 agonism. CHO RD-HGA16 TAAR1, Fluo-8 calcium fluorescence; vehicle wells 0%, saturating PEA agonist 100%. activation, % at 3 µM. 0.99% of 360,000 active. AID 624467;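 active = activation above the mean activation of all test compounds in the run plus 3 SD, cut at about 38% in these data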
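Repeats: no replicates (n 1) | Material: CHO-derived RD-HGA16 cells with stable Gα16 and human TAAR1 | Technique: Kinetic Fluo-8 calcium fluorescence | Schedule: 17-24 h seeding, 75 min 37 °C dye, 30 min RT | Evaluation: % activation from peak over basal fluorescence ratio, DMSO-to-PEA scaled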
TAAR1 ag confirm: confirmation of human TAAR1 agonists; 82% of 2,400 active; activation, % at 3 µM; shares compounds with TAAR1 ag; CHO RD-HGA16 TAAR1, Fluo-8 calcium fluorescence; scaled: DMSO 0%, maximal phenethylamine 100%;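 active = activation above a cutoff set at the run's mean compound activation plus 3 SD, cut at about 39% in these data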
Ga16 ag counter: counter-screen for TAAR1 agonists: nonselective agonists in parental cells; shares compounds with TAAR1 ag; CHO-Ga16 parental, Fluo-8 calcium fluorescence; normalized to maximal ATP response, DMSO zero; 50% of 2,400 active; AID 651787; activation, % at 3 µM;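 active = activation above the run cutoff, the mean activation over all tested wells plus 3 SD, cut at about 12% in these data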;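 also: 0% = DMSO wells and 100% = maximal ATP response on the peak over basal ratio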
TAAR1 desensitize: human TAAR1 agonist that also desensitizes the receptor; shares compounds with TAAR1 ag; CHO RD-HGA16 hTAAR1, Fluo-8 calcium, beta-PEA response inhibition; inhibition, % at 3 µM; 46% of 2,400 active; AID 651951;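 active = inhibition above the run cutoff, the mean inhibition of all test compounds plus 3 SD, cut at about 49% in these data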;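 also: beta-PEA stimulus applied at its EC80; loss of beta-PEA calcium signal after compound pretreatment read as receptor desensitization; 0% = DMSO with beta-PEA at EC80 and 100% = DMSO alone without agonist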
Ga16 nonsel ant: counter-screen for TAAR1 agonists: nonselective Ga16 antagonists. 39% of 2,400 active. shares compounds with TAAR1 ag. inhibition, % at 3 µM. AID 651952. CHO-Ga16 ATP-induced calcium, Fluo-8 fluorescence;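 active = inhibition above the plate's mean compound inhibition plus 3 SD, computed per plate, cut at about 22% in these data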;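 also: 0% = EC80 ATP with DMSO and 100% = DMSO wells without ATP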
The depositor's hits bear a star; x = not tested or not shown. Sampled rows, rich in hits. Any-hit rate of the full collection: about 4.3%.

SMILES	OX1R antag-1	TAAR1 antagonist	GalR3 antagonist	CHO parental Ca	OX1R antag-2	TAAR1 ag	TAAR1 ag confirm	Ga16 ag counter	TAAR1 desensitize	Ga16 nonsel ant
COC(=O)[C@]12C[C@H](CC(=O)NCc3ccc(OC)c(OC)c3)C(=O)N(CCc3ccc(OC)c(OC)c3)C1=C[C@H](C(C)(C)C)O[C@@H]2C	x	12.7	-2.1	x	x	2.0	x	x	x	x
COc1ccccc1N1CCN(C2CCCN(C(=O)c3cccc(-c4ccco4)c3)C2)CC1 (configuration not stated)	9.7	-4.2	-2.8	-21.1	-39.0	-1.2	x	x	x	x
N#C/C(=C\c1coc2ccc(O)cc2c1=O)C(=O)Nc1nc2ccccc2s1	65.1*	104.4*	-6.0	64.5*	81.0*	480.0*	315.5*	295.2*	101.5*	94.7*
CCC(C)(C)NC(=O)c1cc(C(=O)OC)cc([N+](=O)[O-])c1	29.7	-1.0	-4.1	-14.1	-2.2	0.5	x	x	x	x
S=C1NCN(CCc2ccccc2)CN1	32.8	14.5	-3.5	16.8	-1.6	86.8*	101.1*	22.2*	46.1	-0.2
Cn1c(=O)c(N)c2c3c(c(Br)ccc31)C(=O)c1ccccc1-2	20.6	36.2	-3.7	-10.3	-5.2	84.3*	7.2	21.0*	32.9	35.3*
CCc1ccc(N2CN(CCc3ccccc3)CNC2=S)cc1	3.3	58.8*	-4.2	5.1	-25.9	95.1*	82.6*	1.6	68.1*	0.2
COc1ccccc1N1CCN(c2ncnc3n[nH]c(Br)c23)CC1	x	19.1	-5.3	x	x	-0.4	x	x	x	x
CS(=O)(=O)c1ccc(Nc2nc(C(N)Cc3ccccc3)cs2)cc1 (configuration not stated)	x	2.5	-1.8	x	x	46.7*	75.1*	1.7	48.3	14.1
CCOc1ccc(-c2c(C(=O)N/N=C/c3ccccc3)nnn2-c2nonc2N)cc1	14.7	-14.8	-6.7	-13.0	-15.9	50.8*	42.7*	29.7*	13.4	15.2
CSc1cccc(NC(=O)C2CCCN(c3ncnc4c3nc3n4CCCCC3)C2)c1 (configuration not stated)	21.7	31.5	0.9	-10.4	-17.4	0.2	x	x	x	x
CCCCN1C(=O)/C(=C/C=C2\SCCN2C)SC1=S	x	28.2	2.0	x	x	71.5*	50.0*	34.2*	40.0	44.8*
CCN(c1ccccc1)S(=O)(=O)c1ccc(C(=O)NCC(c2ccccc2OC)N2CCCC2)cc1 (configuration not stated)	x	15.1	-0.2	x	x	45.7*	59.6*	12.6*	25.8	24.7*
Cc1ccc(N2CN(CCC3=CCCCC3)CNC2=S)cc1	9.6	-2.3	-5.8	-12.0	-14.3	49.2*	55.5*	1.9	9.7	8.7
COc1ccc(CN2C[C@@H](CO)O[C@@H](n3cnc4c(NCc5ccncc5)ncnc43)C2)cc1	x	-11.5	0.6	x	x	1.7	x	x	x	x
O=C(NCCc1ccc(F)cc1)c1coc(=O)c(Br)c1	17.9	35.0	-10.7	-1.0	-3.1	68.3*	66.3*	1.0	16.1	8.3
CC(C)(CO)NCc1c(OCc2ccc(Cl)cc2)ccc2ccccc12	4.5	-5.4	-12.1	1.2	-7.8	9.9	x	x	x	x
COc1ccccc1CCNC(=O)C1CCCO1 (configuration not stated)	1.7	12.6	-7.2	0.7	-1.6	43.2*	73.0*	1.6	29.8	5.5
Nc1ccn([C@@H]2O[C@H](CN=C3NS(=O)(=O)c4ccccc43)[C@@H](O)[C@H]2O)c(=O)n1	x	1.9	-1.9	x	x	3.5	x	x	x	x
C#CCOCCOCCOCCNc1nc(N2CCN(C(=O)[C@H]([C@@H](C)CC)n3cc(CCCCN)nn3)CC2)nc(N2CCN(C(=O)[C@H](CCCCN)n3cc(CC(C)O)nn3)CC2)n1 (some centres not stated)	18.2	5.9	-3.6	-2.2	-22.7	7.8	x	x	x	x
Cc1ccc(-c2c(C(=O)N/N=C/c3ccoc3)nnn2-c2nonc2N)cc1	13.4	19.5	-9.4	0.9	-8.8	72.9*	87.5*	58.7*	14.0	5.7
CC(C)=CCc1c(-c2ccc(O)cc2O)oc2cc3c(c(O)c2c1=O)C=CC(C)(C)O3	16.7	x	x	4.7	0.2	x	x	x	x	x
COc1cccc(-c2oc3c(c2-c2ccc(Br)nc2)C(O)CCC3)c1 (configuration not stated)	x	0.1	-4.7	x	x	6.4	x	x	x	x
CN(C)CCCOc1ccc(C(C)(C)c2ccccc2)cc1	12.1	0.5	-0.2	-0.1	-14.3	74.7*	45.0*	8.2	9.0	12.2
COC(=O)c1cnc(Nc2nc(C(N)Cc3ccccc3)cs2)nc1C(F)(F)F (configuration not stated)	x	43.2	-5.4	x	x	63.5*	50.0*	26.9*	30.9	23.4*
SMILES	OX1R antag-1	TAAR1 antagonist	GalR3 antagonist	CHO parental Ca	OX1R antag-2	TAAR1 ag	TAAR1 ag confirm	Ga16 ag counter	TAAR1 desensitize	Ga16 nonsel ant
Cn1c(=O)cc(NCCc2ccccc2)[nH]c1=O	12.5	17.1	4.6	-7.7	-18.3	68.9*	73.8*	1.1	44.8	6.6
COc1ccc(C2CC(c3ccc4ccccc4c3)=NN2C(=O)CNC2CCCCC2)cc1 (configuration not stated)	1.7	11.5	-7.5	11.7	5.2	32.2	x	x	x	x
COC(=O)c1sc(NC(=S)NC(=O)c2ccccc2Cl)nc1C	6.8	-14.8	-3.4	-5.8	-6.2	50.4*	29.3	22.9*	11.3	12.1
Cc1ccc(S(=O)(=O)N2CCOCC2)cc1C(=O)N(C)CCOc1ccc(Cl)cc1	10.7	x	x	-9.4	-21.5	x	x	x	x	x
COc1cccc(N2CN(CCc3ccccc3)CNC2=S)c1	1.1	81.3*	3.1	-18.4	-6.7	95.8*	93.1*	0.7	79.6*	0.9
O=C(NC1CC1)c1ccc(NC(=O)C2CCCCC2)cc1	x	-7.2	-5.6	x	x	8.1	x	x	x	x
CCOc1ccc(NC2=NCC(=O)N2CCc2ccccc2)cc1	16.3	43.9	-3.1	17.6	26.2	70.2*	81.0*	41.5*	81.8*	52.3*
C[n+]1c2n(c3ccccc31)N=C(c1ccc(Cl)cc1)CS2	21.0	0.4	-4.5	-21.3	-28.9	1.5	x	x	x	x
Cc1ccccc1/C=N/NC(=O)c1ccc(-n2cnnn2)cc1	5.8	-4.5	-1.4	0.8	-1.3	11.0	x	x	x	x
CCCOc1ccc(C(=O)NNC(=S)NC(=O)c2cc(-c3ccccc3)nc3ccccc23)cc1	18.1	21.8	-1.1	-10.4	-13.6	55.1*	82.5*	71.5*	76.7*	73.7*
